In series [1] the target is T1, A disintegrin and metalloproteinase with thrombospondin motifs 5 (Homo sapiens, UniProt Q9UNA0).
T1 sequence (Q9UNA0 whole entry): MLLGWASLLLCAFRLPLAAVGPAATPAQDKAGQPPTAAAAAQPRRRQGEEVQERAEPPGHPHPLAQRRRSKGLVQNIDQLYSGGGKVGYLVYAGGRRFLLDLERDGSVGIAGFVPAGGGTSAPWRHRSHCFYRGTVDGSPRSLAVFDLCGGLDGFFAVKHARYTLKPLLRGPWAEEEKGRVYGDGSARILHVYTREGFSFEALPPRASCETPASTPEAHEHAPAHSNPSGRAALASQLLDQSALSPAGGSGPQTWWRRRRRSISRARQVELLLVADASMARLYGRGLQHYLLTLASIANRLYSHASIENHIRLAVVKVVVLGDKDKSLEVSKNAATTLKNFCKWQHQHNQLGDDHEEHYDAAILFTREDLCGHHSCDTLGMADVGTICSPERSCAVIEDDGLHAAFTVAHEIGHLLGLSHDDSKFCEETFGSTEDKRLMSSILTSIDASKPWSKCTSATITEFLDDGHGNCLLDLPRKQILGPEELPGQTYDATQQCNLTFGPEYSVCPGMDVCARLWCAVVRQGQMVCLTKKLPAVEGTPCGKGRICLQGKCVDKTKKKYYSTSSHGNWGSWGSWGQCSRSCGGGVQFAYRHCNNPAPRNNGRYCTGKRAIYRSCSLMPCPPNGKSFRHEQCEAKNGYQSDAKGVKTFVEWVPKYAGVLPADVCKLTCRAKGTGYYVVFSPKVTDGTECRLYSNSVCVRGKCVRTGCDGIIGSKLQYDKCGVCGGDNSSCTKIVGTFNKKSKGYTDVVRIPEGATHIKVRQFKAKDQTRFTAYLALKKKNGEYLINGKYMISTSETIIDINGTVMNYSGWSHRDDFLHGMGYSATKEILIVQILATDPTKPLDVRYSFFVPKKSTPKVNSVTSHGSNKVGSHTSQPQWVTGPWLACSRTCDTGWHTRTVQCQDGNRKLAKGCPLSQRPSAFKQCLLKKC
Briefly: Inhibition of human recombinant ADAMTS-5 using QTVTWPDMELPLPRNITEGEARGSVIL-TVKPIFEVSPSPL(biotinyl)K as substrate incubated 10 mins prior to substrate addition measured after 3 hrs by spectrophotometry.

Series [2] concerns the target T2, A disintegrin and metalloproteinase with thrombospondin motifs 5 (Homo sapiens) (UniProt Q9UNA0).
T2 sequence (whole entry): T1 sequence (Q9UNA0 whole entry)
The experiment in a line: Inhibition of human recombinant ADAMTS-5 using QTVTWPDMELPLPRNITEGEARGSVIL-TVKPIFEVSPSPL(biotinyl)K as substrate at 100 uM incubated 10 mins prior to substrate addition measured after 3 hrs by spectrophotometry.

For series [3], the target named is T3, A disintegrin and metalloproteinase with thrombospondin motifs 4 (Homo sapiens, UniProt O75173).
T3 sequence (O75173 whole entry): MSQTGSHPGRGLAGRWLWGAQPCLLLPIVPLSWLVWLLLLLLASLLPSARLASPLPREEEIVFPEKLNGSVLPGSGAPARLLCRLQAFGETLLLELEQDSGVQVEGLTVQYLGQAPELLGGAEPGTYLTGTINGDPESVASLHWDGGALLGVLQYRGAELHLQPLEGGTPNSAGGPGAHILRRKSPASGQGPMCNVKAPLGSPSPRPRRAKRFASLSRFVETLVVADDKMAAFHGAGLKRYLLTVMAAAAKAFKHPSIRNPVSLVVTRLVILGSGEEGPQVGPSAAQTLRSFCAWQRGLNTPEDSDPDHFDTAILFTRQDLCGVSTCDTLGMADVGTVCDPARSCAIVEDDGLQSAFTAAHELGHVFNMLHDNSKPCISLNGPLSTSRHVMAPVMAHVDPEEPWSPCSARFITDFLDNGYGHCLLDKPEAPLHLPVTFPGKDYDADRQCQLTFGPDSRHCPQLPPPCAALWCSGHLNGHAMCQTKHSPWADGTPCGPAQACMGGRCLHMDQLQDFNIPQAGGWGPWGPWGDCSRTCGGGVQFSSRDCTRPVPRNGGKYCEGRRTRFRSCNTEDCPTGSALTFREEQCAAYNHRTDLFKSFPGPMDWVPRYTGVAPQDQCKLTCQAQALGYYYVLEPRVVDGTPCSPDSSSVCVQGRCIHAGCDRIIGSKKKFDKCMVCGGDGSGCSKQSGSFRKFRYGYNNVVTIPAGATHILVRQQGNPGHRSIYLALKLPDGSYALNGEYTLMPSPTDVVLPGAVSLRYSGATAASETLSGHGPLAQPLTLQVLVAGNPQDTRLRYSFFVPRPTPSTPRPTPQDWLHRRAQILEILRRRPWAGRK
The experiment in a line: Inhibition of human recombinant ADAMTS-4 using QTVTWPDMELPLPRNITEGEARGSVIL-TVKPIFEVSPSPL(biotinyl)K as substrate incubated for 10 mins prior to substrate addition measured after 3 hrs by spectrophotometry. The procedure, abridged: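 It was then added to streptavidin wells coated with the biotinylated 41-mer aggrecan peptide and reacted for 3 h at 37 °C. Cleavage product was detected by BC-3 anti-ARGxx ELISA with HRP and TMB, read at 450 nm.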

In series [4] the target is T2, A disintegrin and metalloproteinase with thrombospondin motifs 5 (Homo sapiens). The experiment in a line: Inhibition of human recombinant ADAMTS-5 using bovine articular aggrecan as substrate incubated 20 mins prior to substrate addition measured after 48 hrs by spectrophotometry. The essentials:
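ADAMTS-5 (3.4 µL of 600 nM stock) was pre-incubated 20 min at 37 °C with compound or 4% DMSO vehicle in Tris/NaCl/CaCl₂/Brij35, pH 7.5. Bovine articular aggrecan (50 µg/mL final) was added for 48 h at 37 °C, then stopped with EDTA. Samples were bound to PVDF and digested with chondroitinase ABC and keratanase. The ARGSVIL neoepitope was detected by BC-3 ELISA with TMB, read at 450 nm.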

Series [5] can be described thus: Solubility of the compound at 100 uM. Type of series: physicochemical.

For 45 compounds, IC50, inhibition and solubility results are on record in ChEMBL document CHEMBL2434855, “Aggrecanase-2 inhibitors based on the acylthiosemicarbazide zinc-binding group” (Eur J Med Chem, 2013).

One may read the IC50 as the concentration that inhibits the measured activity by half. Usually inhibition stands for the share of the control response that was lost under treatment.

For the compound `O=C(COc1ccc(Cl)cc1)NNC(=S)NCc1cccc(-c2ccccc2)c1`, the IC50 in series [1] was 2300 nM.

Consider `O=C(COc1ccccc1)NNC(=S)NCCCCC1CCCCC1`, for which the IC50 in series [1] was more than 100000 nM. Further, the inhibition in series [2] is less than 20%.

For `CN(CCCCc1ccccc1)C(=S)NNC(=O)COc1ccc(Cl)cc1`, the results for the IC50 in series [3] and in series [1] were 1500 nM and 1100 nM, respectively.

For the compound `O=C(COc1ccc(OCc2ccccc2)cc1)NNC(=S)NCc1ccc(-c2ccccc2)cc1`, the IC50 in series [1] came out at 1000 nM. For the compound `O=C(COc1ccc(Cl)cc1)NNC(=S)NCCCc1ccccc1`, the IC50 in series [3] turned out to be 2000 nM; in series [1], 1400 nM. For the compound `O=C(Cc1ccc(-c2ccccc2)cc1)NNC(=S)NCCc1ccc(Cl)cc1`, the IC50 in series [1] stood at 5200 nM. In the case of `O=C(COc1ccc([N+](=O)[O-])cc1)NNC(=S)NCCCCC1CCCCC1`, the IC50 in series [3] was 790 nM; in series [1], 810 nM. On to `O=C(COc1ccc(Cl)cc1Cl)NNC(=S)NCc1ccc(-c2ccccc2)cc1`, for which the IC50 in series [1] came to 1200 nM. Still for that read-out and setting: as for `O=C(NNC(=S)NCc1ccc(-c2ccccc2)cc1)C1CNc2cc(Cl)ccc2O1` (stereo not given), the figure is 3300 nM; as for `O=C(COc1ccc(Cl)cc1)NNC(=S)NCCCCc1ccccc1`, 1000 nM. Turning to `CC(=O)NNC(=S)NCCCCC1CCCCC1`, the IC50 in series [1] is more than 100000 nM. Besides, the inhibition in series [2] is less than 20%. Take `CC(C)(Oc1ccc(Cl)cc1)C(=O)NNC(=S)NCc1ccc(-c2ccccc2)cc1`: the IC50 in series [1] was found to be 6900 nM. Still for that read-out and setting: as for `O=C(COc1ccc(Cl)cc1)NNC(=S)NCc1ccccc1`, the figure is 12600 nM.

`COc1ccc(OCC(=O)NNC(=S)NCc2ccc(-c3ccccc3)cc2)cc1`: in series [1], the IC50 is 1700 nM. For `O=C(NNC(=S)NCCCCC1CCCCC1)c1ccc(Cl)cc1`, the inhibition result in series [4] was “Dose-dependent effect”. Besides, the IC50 in series [3] came out at 1400 nM; in series [1], 670 nM. For the compound `O=C(NNC(=S)NCc1ccc(-c2ccccc2)cc1)c1ccc(Cl)cc1`, the figures for the half-inhibitory concentration (IC50) in series [3] and in series [1] were 1600 nM and 700 nM, respectively. Regarding `CN(NC(=S)NCc1ccc(-c2ccccc2)cc1)C(=O)COc1ccc(Cl)cc1`, in series [1], the IC50 was more than 100000 nM. In addition, in series [2], the inhibition was less than 30%. Regarding `O=C(COc1ccc(Cl)cc1)NNC(=S)NCc1ccccc1-c1ccccc1`, the results for the IC50 in series [3] and in series [1] were 2900 nM and 490 nM, respectively. As for `O=C(COc1ccc(Cl)cc1)NNC(=S)N1CCC(Cc2ccccc2)CC1`, in series [1], the IC50 is 1600 nM. On to `O=C(COc1ccc(Cl)cc1)NNC(=S)NCCCn1ccnc1`, for which the IC50 in series [1] worked out at 1600 nM. Take `O=C(COc1ccc(Cl)cc1)NCC(=S)NCc1ccc(-c2ccccc2)cc1`: the IC50 in series [1] is more than 100000 nM. In addition, the inhibition in series [2] is less than 30%.

For the compound `CN(NC(=S)NCCCCC1CCCCC1)C(=O)COc1ccc(Cl)cc1`, in series [1], the IC50 was more than 100000 nM. Moreover, the inhibition in series [2] was less than 30%. As for `O=C(COc1cccc(Cl)c1)NNC(=S)NCc1ccc(-c2ccccc2)cc1`, in series [1], the IC50 was 2100 nM. Same read-out and setting: as for `O=C(COc1ccccc1Cl)NNC(=S)NCc1ccc(-c2ccccc2)cc1`, the figure is 1900 nM; as for `O=C(CNc1ccc(Cl)cc1)NNC(=S)NCc1ccc(-c2ccccc2)cc1`, 6300 nM. On to `O=C(COc1ccc(F)cc1)NNC(=S)NCc1ccc(-c2ccccc2)cc1`, for which the IC50 in series [1] was 100000 nM. The inhibition in series [2] stood at 49%. Consider `O=C(COc1ccc([N+](=O)[O-])cc1)NNC(=S)NCc1ccc(-c2ccccc2)cc1`, for which, in series [1], the IC50 was 4000 nM. The same measure, in the same setting: the same measure for `O=C(COc1ccc(Cl)cc1)NNC(=S)NCc1ccc(-c2ccccc2)cc1`: 1200 nM; for `O=C(COc1ccc(Cl)cc1)NCC(S)C(=O)NCCc1ccccc1` (stereo not given): 8700 nM. On to `O=C(COc1cccc2ccccc12)NNC(=S)NCCCCC1CCCCC1`, for which the IC50 is 1000 nM in series [3] and 880 nM in series [1].

Turning to `O=C(COc1ccc(-c2ccccc2)cc1)NNC(=S)NCc1ccc(-c2ccccc2)cc1`, the solubility result in series [5] is “Insoluble”. For the same compound, the 50% inhibitory concentration (IC50) in series [1] is 60000 nM. For the compound `O=C(NNC(=S)NCCCCC1CCCCC1)C1CNc2cc(Cl)ccc2O1` (stereo not given), the IC50 in series [1] worked out at 1260 nM. Same read-out and setting: as for `O=C(COc1ccc(Cl)cc1)NNC(=S)NCCc1ccccc1`, the figure is 2800 nM; as for `O=C(COc1ccc2ccccc2c1)NNC(=S)NCc1ccc(-c2ccccc2)cc1`, 3200 nM; as for `O=C(Cc1nc(-c2cnccn2)no1)NNC(=S)NCCCCC1CCCCC1`, 3100 nM. Regarding `COc1ccc(OCC(=O)NNC(=S)NCCCCC2CCCCC2)cc1`, the 50% inhibitory concentration (IC50) in series [1] was more than 100000 nM. Also, the inhibition in series [2] amounted to 50%. As to `O=C(COc1ccc(C(F)(F)F)cc1)NNC(=S)NCc1ccc(-c2ccccc2)cc1`, the 50% inhibitory concentration (IC50) in series [1] worked out at 1700 nM. For the compound `O=C(Cc1ccc(-c2ccccc2)cc1)NNC(=S)NCCCCC1CCCCC1`, the IC50 in series [3] was 730 nM; in series [1] it was 300 nM. As to `O=C(COc1ccccc1)NNC(=S)NCc1ccc(-c2ccccc2)cc1`, the IC50 in series [1] was 10000 nM. Still for that read-out and setting: as for `O=C(COc1cccc2ccccc12)NNC(=S)NCc1ccc(-c2ccccc2)cc1`, the figure is 4100 nM. Still for that read-out and setting: as for `O=C(Cc1nc(-c2ccccc2)no1)NNC(=S)NCCCCC1CCCCC1`, the figure is 340 nM. In the case of `O=C(COc1ccc(Cl)cc1)NNC(=S)NCc1cccnc1`, in series [1], the IC50 was 100000 nM. The inhibition in series [2] was 50%.

As to `O=C(COc1ccc(Cl)cc1)Nn1ccn(Cc2ccc(-c3ccccc3)cc2)c1=S`, in series [1], the IC50 was more than 100000 nM. Also, the inhibition in series [2] is less than 30%. Turning to `O=C(COc1ccc(C(F)(F)F)cc1)NNC(=S)NCCCCC1CCCCC1`, the IC50 turned out to be 610 nM in series [3] and 540 nM in series [1].

On to `O=C(COc1ccc(Cl)c(Cl)c1)NNC(=S)NCc1ccc(-c2ccccc2)cc1`, for which, in series [1], the IC50 was found to be 1200 nM.
